Results collected from several papers.
Compare with care: the assays were run in different laboratories.
Read-out: cell growth or viability

Structure (SMILES) | cell line | test | conditions | measurement | value
CC(C)C[C@@H](NC(=O)[C@H](C)NC(=O)CNC(=O)[C@@H](NC=O)C(C)C)C(=O)N[C@@H](C)C(=O)N[C@@H](C(=O)N[C@H](C(=O)N[C@@H](C(=O)N[C@@H](Cc1c[nH]c2ccccc12)C(=O)N[C@H](CC(C)C)C(=O)N[C@@H](Cc1cccc2cc[nH]c12)C(=O)N[C@H](CC(C)C)C(=O)N[C@@H](Cc1c[nH]c2ccccc12)C(=O)N[C@H](CC(C)C)C(=O)N[C@@H](Cc1c[nH]c2ccccc12)C(=O)NCCO)C(C)C)C(C)C)C(C)C | MCF7 | SRB | 48 h | GI50 | 36.5 nM
S=P1(c2ccccc2)CCCCC1 | SW-620 | MTT | 72 h | IC50 | > 100000 nM
CC[C@H](C)[C@H](NC(=O)[C@H](CCCCN)NC(=O)[C@H](CCCCN)NC(=O)[C@H](CC(C)C)NC(=O)[C@H](CCCCN)NC(=O)[C@H](CCCCN)NC(=O)[C@H](Cc1ccccc1)NC(=O)[C@H](Cc1ccccc1)NC(=O)[C@H](CCCNC(=N)N)NC(=O)[C@H](CCCNC(=N)N)NC(=O)[C@@H](NC(=O)[C@H](CCCCN)NC(=O)[C@H](CCCNC(=N)N)NC(=O)[C@@H](NC(=O)[C@@H](N)Cc1ccc(O)cc1)[C@@H](C)CC)[C@@H](C)CC)C(=O)N[C@@H](CC(C)C)C(=O)N[C@@H](CCCCN)C(=O)N[C@@H](CCCCN)C(N)=O | SAOS-2 | resazurin |  | IC50 | > 20000 nM
CC(C)C[C@@H](NC(=O)[C@H](C)NC(=O)CNC(=O)[C@@H](NC=O)C(C)C)C(=O)N[C@@H](C)C(=O)N[C@@H](C(=O)N[C@H](C(=O)N[C@@H](C(=O)N[C@@H](Cc1c[nH]c2ccccc12)C(=O)N[C@H](CC(C)C)C(=O)N[C@@H](Cc1cccc2[nH]ccc12)C(=O)N[C@H](CC(C)C)C(=O)N[C@@H](Cc1c[nH]c2ccccc12)C(=O)N[C@H](CC(C)C)C(=O)N[C@@H](Cc1c[nH]c2ccccc12)C(=O)NCCO)C(C)C)C(C)C)C(C)C | MCF7 | SRB | 48 h | GI50 | 68.4 nM
O=C(NCc1ccc(C(F)(F)F)cc1)c1cn(Cc2ccc(Cl)cc2)c2ccc(Oc3ccccc3)cc2c1=O | MCF7 | MTT | 24 h | IC50 | 177000 nM
Cc1sc2c(c1C)C(c1ccc(Cl)cc1)=N[C@@H](CC(N)=O)c1nnc(C)n1-2 | MP46 | ATP luminescence | 72 h | IC50 | 109 nM
O=C(Nc1ccc(Cl)cc1)Nc1cccc(-c2cn(Cc3ccc(Br)cc3)nn2)c1 | MCF7 | CCK-8 | 50 µM, 72 h | viability | 86.8%
N.N.[Cl][Pt][Cl] | MCF7 | MTT | 48 h | IC50 | 2000 nM
O=C(NCc1ccccc1)c1cn(Cc2ccc(C(F)(F)F)cc2)c2ccc(Oc3ccccc3)cc2c1=O | MCF7 | MTT |  | IC50 | < 12000 nM
CC(C)C[C@@H](NC(=O)[C@H](C)NC(=O)CNC(=O)[C@@H](NC=O)C(C)C)C(=O)N[C@@H](C)C(=O)N[C@@H](C(=O)N[C@H](C(=O)N[C@@H](C(=O)N[C@@H](Cc1c[nH]c2ccccc12)C(=O)N[C@H](CC(C)C)C(=O)N[C@@H](Cc1ccc2[nH]ccc2c1)C(=O)N[C@H](CC(C)C)C(=O)N[C@@H](Cc1c[nH]c2ccccc12)C(=O)N[C@@H](C(=O)N[C@@H](Cc1c[nH]c2ccccc12)C(=O)NCCO)C(C)C)[C@H](C)O)C(C)C)C(C)C | MCF7 | SRB | 48 h | GI50 | 878 nM
O=C(NCc1ccc(O)cc1)c1cn(Cc2ccc(F)cc2)c2ccc(Oc3ccccc3)cc2c1=O | MCF7 | MTT | 48 h | IC50 | 78400 nM
O=C1CCP(=[Se])(c2ccccc2)CC1 | SW-620 | MTT | 72 h | IC50 | > 100000 nM
